Data as given in PMC4029328 (Biomedical chromatography : BMC, 2013).
Like-named read-outs stand apart in the source and are kept apart here.

Tests used:
[1] = Intravenous pharmacokinetic study in rats; format: in vivo; conditions: 4 mg/kg IV bolus, male Sprague Dawley rats, n=6, mean ± SD
Procedure, shortened: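 Male rats 240-250 g, housed 48 h, fasted 12 h predose and 4 h postdose, water free. Dosed via jugular vein cannula, 30 s bolus in 10% PEG 400 in water, prepared same day. Chloroform liquid-liquid extraction with tryptoline internal standard. Noncompartmental analysis.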

[2] = Stability of 7-OHMG in rat plasma QC samples; format: in vitro ADME; conditions: for Concentration measured: n=6
[3] = tested on: opioid receptors; conditions: in vitro assays; ref Horie et al., 2005; cited from earlier work
[4] = tested on: μ-opioid receptors; conditions: ref Matsumoto et al., 2004, 2006; cited from earlier work
[5] = at equi-antinociceptive doses; ref Matsumoto et al., 2006; cited from earlier work
[6] = tested on: mice; conditions: ref Matsumoto et al., 2005, cited from earlier work
[7] = tested on: opioid receptors; conditions: pharmacological experiments; ref Watanabe et al., 1997; cited from earlier work
[8] = rat plasma, long term 30 days at -20 °C, spiked 20 ng/mL
[9] = rat plasma, long term 30 days at -20 °C, spiked 600 ng/mL
[10] = rat plasma, long term 30 days at -20 °C, spiked 3200 ng/mL
[11] = rat plasma, short term 12 hr at 25 °C, spiked 20 ng/mL
[12] = rat plasma, short term 12 hr at 25 °C, spiked 600 ng/mL
[13] = rat plasma, short term 12 hr at 25 °C, spiked 3200 ng/mL
[14] = rat plasma, three freeze thaw cycles, spiked 20 ng/mL
[15] = rat plasma, three freeze thaw cycles, spiked 600 ng/mL
[16] = rat plasma, three freeze thaw cycles, spiked 3200 ng/mL
[17] = reconstituted plasma extract, auto sampler 12 hr at 25 °C, spiked 20 ng/mL
[18] = reconstituted plasma extract, auto sampler 12 hr at 25 °C, spiked 600 ng/mL

CC[C@@H]1CN2CC[C@@]3(O)C(=Nc4cccc(OC)c43)[C@@H]2C[C@@H]1/C(=C\OC)C(=O)OC [7-OHMG, 7-hydroxymitragynine]
AUC0→∞ [1]: 98.3 ± 32.1 µg·min/mL | CL [1]: 44.2 ± 14.8 mL/min/kg | Cmax [1]: 3.0 ± 0.3 µg/mL | MRT [1]: 70.9 ± 10.0 min | T1/2 [1]: 22.9 ± 3.6 min | Vd [1]: 1595.8 ± 586.3 mL/kg | Short-term stability in plasma ([2]; 12 h at room temperature): stable | Auto-sampler stability of reconstituted samples ([2]; 12 h in auto-sampler at 25 °C): stable | Long-term stability in plasma ([2]; 30 days at -20 °C): stable | Accuracy (measured vs spiked concentration) [2, 8]: 98% | Concentration measured [2, 8]: 19.6 ± 0.8 ng/mL | Accuracy (measured vs spiked concentration) [2, 9]: 101.7% | Concentration measured [2, 9]: 610.4 ± 28.8 ng/mL | Accuracy (measured vs spiked concentration) [2, 10]: 95.6% | Concentration measured [2, 10]: 3058.2 ± 320.4 ng/mL | Accuracy (measured vs spiked concentration) [2, 11]: 101.5% | Concentration measured [2, 11]: 20.3 ± 1.3 ng/mL | Accuracy (measured vs spiked concentration) [2, 12]: 108.8% | Concentration measured [2, 12]: 652.7 ± 17.8 ng/mL | Accuracy (measured vs spiked concentration) [2, 13]: 102.8% | Concentration measured [2, 13]: 3289.4 ± 197.2 ng/mL | Accuracy (measured vs spiked concentration) [2, 14]: 102% | Concentration measured [2, 14]: 20.4 ± 0.3 ng/mL | Accuracy (measured vs spiked concentration) [2, 15]: 105.2% | Concentration measured [2, 15]: 631.3 ± 40.2 ng/mL | Accuracy (measured vs spiked concentration) [2, 16]: 103.5% | Concentration measured [2, 16]: 3312.5 ± 163.5 ng/mL | Accuracy (measured vs spiked concentration) [2, 17]: 95.5% | Concentration measured [2, 17]: 19.1 ± 0.7 ng/mL | Accuracy (measured vs spiked concentration) [2, 18]: 94.7% | Concentration measured [2, 18]: 568.3 ± 43.9 ng/mL | Accuracy (measured vs spiked concentration) ([2]; reconstituted plasma extract, auto sampler 12 hr at 25 °C, spiked 3200 ng/mL): 99.8% | Freeze-thaw stability in plasma ([2]; three freeze-thaw cycles, stored at -20 °C and thawed to room temperature): stable | Opioid agonistic effect among constituents of Mitragyna speciosa [3]: most potent effect | Affinity for μ- versus δ- and κ-opioid receptors [4]: higher affinity for μ-opioid receptors relative to the δ- and κ- receptors | Times less constipating than morphine [5]: 4.9-6.4 times | Place preference ([6]; 1 mg/kg dose): slight place preference | Place preference ([6]; 2 mg/kg dose): strong place preference

mitragynine
Effect on opioid receptors [7]: agonistic effects on opioid receptors
